Assay results from PubChem BioAssay.
Active and inactive are the calls of the source.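 Rule for the calls, unless noted: active = inhibition of the reporter signal at or above 50%; inactive = inhibition below 50%.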

Assays:
[1] = inhibitors of TNFa-induced NFkB p65 translocation, primary screen, imaging, HUVEC, MLSMR starter and 10KST1 sets (AID 438;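 active = inhibition above 20% together with a positive visual image hit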;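 note: compound added about 3h40 before a 20 min TNFalpha stimulation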;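 for inhibition: signal is the nuclear over cytoplasmic p65 intensity ratio per well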); conditions: HUVEC TNFa-induced p65 nuclear translocation; cell count: measured here: nuclei count (cytotoxicity indicator), at 2.08 µM; inhibition: at 2 µM, stronger effect = higher value, 0% TNFa-plus-vehicle, 100% no-TNFa wells
[2] = inhibitors of mutant huntingtin aggregation, primary screen, imaging, exon1htt(103Q)mCFP cells, high-content imaging (AID 483;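 active = visual image review flags a hit and inhibition of aggregation exceeds 20%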;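 note: compound exposure lasted 3 days before fixation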;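 for nuclei count: percent of the per-plate median nuclei count of sample wells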); conditions: exon1htt(103Q)mCFP cell line, aggregate imaging, at 2 µM; inhibition of aggregation: stronger effect = higher value; nuclei count: measured here: cell count, toxicity
[3] = inhibitors of E-selectin induction by TNFa, primary screen, imaging, HUVEC, immunofluorescence, MLSMR starter and 10KST1 sets (AID 487;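 active = visually confirmed hit in the image check and inhibition above 20%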;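 for inhibition: signal is fraction of cell area covered by stained E-selectin grains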;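 for nuclei count: 100% = median nuclei count of all wells on the same plate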); conditions: HUVEC TNFalpha-induced E-selectin immunofluorescence imaging, at 2 µM; inhibition: stronger effect = higher value; nuclei count: measured here: cell number, toxicity
[4] = target: Voltage-gated potassium channel subunit beta-2 (Rattus norvegicus) (UniProt P62483); experiment: KvBeta enzyme negative modulators, primary screen, biochemical, NADPH fluorescence (AID 622;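 active = fluorescence slope higher than the sample average by over 3 SD, cut at about -0.22 in these data, passing the limit was not always enough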;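 note: slope of raw intensity against log time taken from 70 to 1610 s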); conditions: recombinant KvBeta, 4-cyanobenzaldehyde reduction, at 10 µM, stronger effect = higher value
Voltage-gated potassium channel subunit beta-2 (Rattus norvegicus), sequence (P62483 whole entry, looked up): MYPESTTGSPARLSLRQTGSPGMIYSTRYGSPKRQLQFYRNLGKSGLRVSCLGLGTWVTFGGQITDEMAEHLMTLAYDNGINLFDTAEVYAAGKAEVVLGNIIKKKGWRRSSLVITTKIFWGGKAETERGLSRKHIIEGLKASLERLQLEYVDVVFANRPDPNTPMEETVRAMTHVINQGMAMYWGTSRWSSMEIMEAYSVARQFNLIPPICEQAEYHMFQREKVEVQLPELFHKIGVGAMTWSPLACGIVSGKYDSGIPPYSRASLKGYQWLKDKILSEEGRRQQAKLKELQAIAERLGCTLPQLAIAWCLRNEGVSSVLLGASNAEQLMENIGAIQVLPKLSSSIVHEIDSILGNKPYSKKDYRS

[5] = target: Voltage-gated potassium channel subunit beta-2 (Rattus norvegicus) (UniProt P62483); experiment: KvBeta positive modulators, primary screen, biochemical, NADPH fluorescence (AID 623;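 active = NADPH fluorescence slope more negative than the mean of all samples by about 3 SD, 99.7% confidence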;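 note: fluorescence intensity change per second fitted from 20 to 320 s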); conditions: Recombinant KvBeta, NADPH fluorescence decrease slope, 10 min; at 10 µM; stronger effect = lower value
[6] = target: Muscarinic acetylcholine receptor M4 (Homo sapiens) (UniProt P08173); experiment: compounds altering M4/GIRK thallium flux, either direction, primary screen, M4 allosteric agonist project, cell-based, HEK293 M4/GIRK, BTC-AM (AID 625;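 active = fluorescence slope after compound addition differing from the mean of all tested samples at 99.7% confidence, mostly higher but some lower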;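 note: thallium influx through GIRK channels coupled to M4 in HEK293 cells with BTC-AM dye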); conditions: at 10 µM, actives lie on both sides
Muscarinic acetylcholine receptor M4 (Homo sapiens), sequence (P08173 whole entry, looked up): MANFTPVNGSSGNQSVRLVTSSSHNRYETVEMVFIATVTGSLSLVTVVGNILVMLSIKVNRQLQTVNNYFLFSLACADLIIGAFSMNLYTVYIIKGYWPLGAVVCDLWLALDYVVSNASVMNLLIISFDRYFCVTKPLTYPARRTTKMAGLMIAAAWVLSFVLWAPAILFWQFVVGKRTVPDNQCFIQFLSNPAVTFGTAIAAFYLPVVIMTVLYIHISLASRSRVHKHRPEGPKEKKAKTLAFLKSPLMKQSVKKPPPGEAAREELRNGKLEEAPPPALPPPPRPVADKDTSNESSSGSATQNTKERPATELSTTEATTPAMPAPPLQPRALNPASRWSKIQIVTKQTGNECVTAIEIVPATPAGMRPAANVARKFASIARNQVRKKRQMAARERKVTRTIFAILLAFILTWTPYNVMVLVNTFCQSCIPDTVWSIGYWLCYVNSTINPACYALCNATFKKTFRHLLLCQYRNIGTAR
In short: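 Material: HEK293 cells with M4 receptor and GIRK channels; Times: cells overnight at 37 °C, BTC-AM loading 1 h, reads 2 min total; Technique: kinetic BTC-AM fluorescence sampled at 1 Hz, 10 s pre-addition baseline; Read-out basis: slope over 15–24 s of trace normalized to starting intensity; Controls: carbachol positive, DMSO negative.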

[7] = inhibitors of Sendai virus-induced IRF3 signaling, primary screen, TLR/RLR signaling modifier project, cell-based, Sendai virus stimulus, luciferase, 10K MLSCN set (AID 602276;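 active = inhibition at or above 50% at 10 µM; inactive = inhibition below 50%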;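 note: firefly luciferase from ISG56 promoter only with Renilla not read in this screen; 0% = Sendai virus plus DMSO and 100% = medium plus DMSO without virus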); conditions: HEK293 RL24 IRF3 luciferase reporter, at 10 µM, stronger effect = higher value
[8] = inhibitors of poly I:C-induced TLR3 signaling, primary screen, cell-based, poly I:C stimulus, luciferase, 10K MLSCN set (AID 602277); conditions: HEK293-TLR3 RL24 IRF3 luciferase reporter, at 10 µM, stronger effect = higher value

SMILES	cell count [1]	inhibition [1]	inhibition of aggregation [2]	nuclei count [2] [%]	inhibition [3]	nuclei count [3] [%]	fluorescence slope [4]	NADPH fluorescence slope [5]	fluorescence slope [6]	inhibition [7]	inhibition [8]
COC(=O)c1cc(Br)ccc1-c1ccc(/C=N/n2nnnc2N)o1	438	1% (inactive)	-4.4% (inactive)	97.9	-56% (inactive)	111	-0.531 (inactive)	-2.3e-05 (inactive)	0.00728 (inactive)	15.2% (inactive)	24.4% (inactive)
Cc1nc2sc3c(c2c(=O)o1)CCC3	619	2.1% (inactive)	-0.2% (inactive)	108	0.3% (inactive)	93.8	-0.511 (inactive)	-0.000121 (inactive)	0.00356 (inactive)	16.2% (inactive)	22.8% (inactive)
CC(C)Oc1ccc(C2C(C(=O)c3ccco3)=C(O)C(=O)N2CCCN(C)C)cc1 (centres undefined)	694	-5.2% (inactive)	17.7% (inactive)	80.9	-16.4% (inactive)	112	-0.476 (inactive)	-0.000237 (inactive)	0.00376 (inactive)	13.1% (inactive)	8.15% (inactive)
CCNc1oc(COc2ccccc2F)nc1C#N	318	14.7% (inactive)	-13.4% (inactive)	106	-8.8% (inactive)	94.1	-0.578 (inactive)	-2.3e-07 (inactive)	0.00601 (inactive)	0.938% (inactive)	-48.6% (inactive)
CCOC(=O)c1ccc(Oc2nc(NC)nc(OC)n2)cc1	635	6.8% (inactive)	-13.2% (inactive)	98.2	-41.5% (inactive)	110	-0.295 (inactive)	-1.6e-06 (inactive)	0.00677 (inactive)	-7.27% (inactive)	18.3% (inactive)
CCn1nnc(-c2ccccc2NC(=O)c2ccc(-n3cnnn3)cc2)n1	333	-2.5% (inactive)	-19% (inactive)	97.1	1.4% (inactive)	90.6	-0.5 (inactive)	-0.000135 (inactive)	0.00365 (inactive)	15.3% (inactive)	15.5% (inactive)
NC(=O)c1nsnc1-c1ccccc1O	504	-9.3% (inactive)	-3.4% (inactive)	107	20.3% (inactive)	100	-0.531 (inactive)	0.0001 (inactive)	0.00622 (inactive)	-10.2% (inactive)	-7.73% (inactive)
COc1cccc(C(=O)CSc2nnc(COc3cccc4cccnc34)o2)c1	558	-6.3% (inactive)	-10.3% (inactive)	117	-1.4% (inactive)	197	-0.51 (inactive)	3.4e-05 (inactive)	0.00397 (inactive)	-8.03% (inactive)	-13.7% (inactive)
Cc1cc(NC(=O)CSc2ccc3nnc(-c4cccc(F)c4)n3n2)no1	619	-13.6% (inactive)	10.1% (inactive)	125	-55.4% (inactive)	107	-0.266 (inactive)	1e-08 (inactive)	0.00544 (inactive)	-1.23% (inactive)	-7.4% (inactive)
CCCCCc1c(O)c2ccccc2[nH]c1=O	596	-9.8% (inactive)	-15.9% (inactive)	109	-4.6% (inactive)	87	-0.565 (inactive)	-9.6e-05 (inactive)	0.00337 (inactive)	11.7% (inactive)	13.8% (inactive)
CCC(C)NC(=O)CSC1=Nc2ccccc2C2=NC(CC(=O)NCc3ccccc3)C(=O)N12 (centres undefined)	651	-7.5% (inactive)	-9% (inactive)	55.7	-58.9% (inactive)	89.6	-0.461 (inactive)	-1.4e-05 (inactive)	0.00538 (inactive)	10.6% (inactive)	26.5% (inactive)
COCCOc1nc2ccccc2nc1C	351	5.2% (inactive)	8.5% (inactive)	87.8	-5.9% (inactive)	104	-0.615 (inactive)	-2.4e-05 (inactive)	0.00668 (inactive)	16.4% (inactive)	2.62% (inactive)
O=C(O)c1ccccc1C(=O)Nc1ccccc1	476	-6% (inactive)	-8.6% (inactive)	82.7	-88.4% (inactive)	143	-0.5 (inactive)	-0.000287 (inactive)	0.00478 (inactive)	5.22% (inactive)	8.4% (inactive)
Cc1cc(NC(=O)CSc2ccc(Cl)cc2)no1	368	0.2% (inactive)	12.7% (inactive)	94.2	-83.4% (inactive)	102	-0.548 (inactive)	-0.000128 (inactive)	0.00359 (inactive)	-7.02% (inactive)	-14.7% (inactive)
